This note sets out measurements from ChEMBL document CHEMBL3588845, “Protozoan Parasite Growth Inhibitors Discovered by Cross-Screening Yield Potent Scaffolds for Lead Discovery” (J Med Chem, 2015).

By EC50 is commonly meant the concentration giving half of the maximal effect. As a reminder, the solubility is the concentration that dissolves in the medium under given conditions. A higher solubility goes with a readily soluble substance.

The subject of data set [1] is Leishmania major. Put plainly: Antiparasite activity against Leishmania major promastigotes assessed as growth inhibition incubated for 44 hrs by alamar blue dye based fluorescence assay. The data set is classed as functional, organism-based. In general terms: Resazurin is reduced to fluorescent resorufin, in cell work by metabolically active cells.
For data set [2], the system named is Trypanosoma cruzi. Put plainly: Antiparasite activity against Trypanosoma cruzi Tulahuen expressing beta-galactosidase assessed as growth inhibition at 10 uM incubated for 96 hrs by CPRG dye based assay. In kind it is functional. The settings on record: read-out: GI.
Data set [3] has as its system Leishmania major. Kind of data set: Antiparasite activity against luciferase-expressing Leishmania major amastigotes isolated from infected in mouse RAW264.7 cells assessed as growth inhibition incubated for 96 hrs by luciferase reporter gene assay. Particulars: RAW264.7, 96 h. The data set is classed as functional, organism-based. (In general: A reporter such as luciferase makes a cellular process visible.)

For data set [4], the system named is Plasmodium falciparum. Put plainly: Antiparasite activity against Plasmodium falciparum D6 assessed as growth inhibition incubated for 72 hrs by SYBR green fluorescence assay. The settings on record: D6, 72 h. The data set is classed as functional, organism-based.
A short description of data set [5]: Toxicity against human HepG2 cells incubated for 48 hrs by MTT assay. The data set is classed as cell-based. The settings on record: read-out: TC50. Background: Tetrazolium dyes change colour on reduction, which living cells bring about.
Another data set has as its system Trypanosoma brucei. Kind of data set: Antiparasite activity against Trypanosoma brucei 427 assessed as growth inhibition incubated for 48 hrs by PrestoBlue based fluorescence assay. In kind it is functional, organism-based. Particulars: Trypanosoma brucei, 427, 48 h.
Data set [6] deals with Plasmodium falciparum. Kind of data set: Antiparasite activity against drug resistant Plasmodium falciparum C235 assessed as growth inhibition incubated for 72 hrs by SYBR green fluorescence assay. In kind it is functional, organism-based. The settings on record: C235, 72 h.
A short description of data set [7]: Protein binding in plasma (unknown origin) assessed as fraction unbound. The data set is classed as ADME, cell-free.
A short description of data set [8]: Aqueous solubility of the compound. The settings on record: buffer. In kind it is physicochemical. The method in brief: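 Aqueous solubility measured as thermodynamic solubility.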
In data set [9] the test system is Plasmodium falciparum. Put plainly: Antiparasite activity against drug resistant Plasmodium falciparum W2 assessed as growth inhibition incubated for 72 hrs by SYBR green fluorescence assay. The data set is classed as functional, organism-based. The settings on record: W2, 72 h.
The test system of another data set is Hepatocyte. Kind of data set: Intrinsic clearance in rat hepatocytes assessed per 10^6 cells. In kind it is ADME, cell-based.
Data set [10] relates to Trypanosoma cruzi. Put plainly: Antiparasite activity against Trypanosoma cruzi Tulahuen expressing beta-galactosidase assessed as growth inhibition incubated for 96 hrs by CPRG dye based assay. The data set is classed as functional, organism-based.

The structures appear in SMILES notation.

In the case of `CN1CCN(S(=O)(=O)c2ccc(-c3ccc4ncnc(Nc5ccc(OCc6cccc(F)c6)c(Cl)c5)c4c3)cc2)CC1`, the EC50 with Leishmania major [1] is 2800 nM; with Leishmania major [3] it was 1600 nM; in the data set with Plasmodium falciparum [4] it was 27 nM. Further, in the data set with Trypanosoma cruzi [2], the inhibition of growth at 10 µM turned out to be 60%. Besides, the CC50 at 48 h in data set [5] is greater than 15000 nM.

Turning to `O=S(=O)(c1ccc(-c2ccc3ncnc(Nc4ccc(OCc5ccccc5)c(Cl)c4)c3c2)cc1)N1CCOCC1`, the EC50 in the data set with Leishmania major [1] is 500 nM; in the data set on Trypanosoma brucei, 1400 nM; in the data set on Leishmania major [3], greater than 15000 nM; with Plasmodium falciparum [4], 260 nM. In the data set on Trypanosoma cruzi [2], the inhibition of growth at 10 µM is 9.5%. Further, the CC50 at 48 h in [5] was greater than 15000 nM.

As for `O=S(=O)(c1ccc(-c2ccc3nccc(Nc4ccc(OCc5ccccc5)c(Cl)c4)c3c2)cc1)N1CCOCC1`, the EC50 in the data set on Plasmodium falciparum [6] came out at 54 nM; in the data set with Leishmania major [1], 200 nM; with Trypanosoma brucei, 2100 nM; in the data set with Plasmodium falciparum [9], 110 nM; with Leishmania major [3], 3400 nM; in the data set with Plasmodium falciparum [4] it was 32 nM. Besides, the EC50 with Trypanosoma cruzi [10] amounted to 49000 nM. Moreover, the Fu in data set [7] was less than 1%. This compound also displayed a solubility in data set [8] of less than 1 µM. The compound also came in with a CLH in the data set on Hepatocyte of 13.93 µL/min. The CC50 at 48 h in data set [5] was greater than 5000 nM.

On to `CN1CCCN(S(=O)(=O)c2ccc(-c3ccc4c(Nc5ccc(OCc6cccc(F)c6)c(Cl)c5)cnnc4c3)cc2)CC1`, for which the EC50 in the data set with Plasmodium falciparum [6] is 5 nM; in the data set on Leishmania major [1], 6400 nM; in the data set on Trypanosoma brucei, 210 nM; in the data set on Plasmodium falciparum [9], 13 nM; in the data set with Leishmania major [3], 240 nM; in the data set with Plasmodium falciparum [4], 3 nM. Also, in the data set with Trypanosoma cruzi [10], the EC50 came to 49000 nM. In addition, the Fu in data set [7] is less than 1%. For the same compound, the solubility in data set [8] is less than 1 µM. Also, in the data set with Hepatocyte, the CLH was 36.72 µL/min. The CC50 at 48 h in [5] turned out to be 15000 nM.
